Measurements published in PMC3580954 (Biopolymers, 2013).
Numbering of substitutions follows the chain as printed. Residues, ends and D or L forms follow the SMILES beside them.

Tests used:
Format in all cases: cell-based
Settings in all cases: SD
wt hPrRP receptor = target: T1, wt hPrRP receptor (Homo sapiens, UniProt P49683); test: Signal transduction
T1 sequence (P49683 1-370): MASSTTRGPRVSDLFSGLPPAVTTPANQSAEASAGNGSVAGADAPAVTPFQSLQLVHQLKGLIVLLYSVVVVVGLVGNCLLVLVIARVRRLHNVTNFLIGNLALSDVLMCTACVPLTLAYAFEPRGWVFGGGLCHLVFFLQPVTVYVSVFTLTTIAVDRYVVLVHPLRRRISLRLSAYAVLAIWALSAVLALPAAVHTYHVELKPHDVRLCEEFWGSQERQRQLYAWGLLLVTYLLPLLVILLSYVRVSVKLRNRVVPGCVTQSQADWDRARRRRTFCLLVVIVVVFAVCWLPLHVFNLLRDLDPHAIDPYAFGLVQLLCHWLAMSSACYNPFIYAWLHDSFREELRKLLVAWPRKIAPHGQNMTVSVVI
In short: (§1)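 COS-7 cells were transiently transfected with 0.4 µg plasmid of human PrRP receptor or its site-directed mutant, C-terminally fused to EYFP. One day after transfection and 16 h before stimulation, cells were labelled with 2 µCi/mL [³H]myo-inositol. They were then stimulated with increasing peptide concentrations for 1 h at 37°C in DMEM with 10 mM LiCl, and lysed in 0.1 M NaOH. IP was separated by anion exchange and counted by scintillation. EC50 came from concentration-response curves; runs were in duplicate, repeated ≥2 times.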

Y^2.64A PrRP receptor = target: T2, Y^2.64A PrRP receptor (Homo sapiens, UniProt P49683, Y120A); test: IP accumulation assay, Y^2.64A receptor mutant
T2 sequence (P49683 1-370 Y120A): T1 sequence (P49683 1-370) with Y120A
In short: as §1

F^2.66A PrRP receptor = target: T3, F^2.66A PrRP receptor (Homo sapiens, UniProt P49683, F122A); test: IP accumulation assay, F^2.66A receptor mutant
T3 sequence (P49683 1-370 F122A): T1 sequence (P49683 1-370) with F122A

E^2.67A PrRP receptor = target: T4, E^2.67A PrRP receptor (Homo sapiens, UniProt P49683, E123A); test: IP accumulation assay, E^2.67A receptor mutant
T4 sequence (P49683 1-370 E123A): T1 sequence (P49683 1-370) with E123A

R^2.69A PrRP receptor = target: T5, R^2.69A PrRP receptor (Homo sapiens, UniProt P49683, R125A); test: IP accumulation assay, R^2.69A receptor mutant
T5 sequence (P49683 1-370 R125A): T1 sequence (P49683 1-370) with R125A

W^2.71A PrRP receptor = target: T6, W^2.71A PrRP receptor (Homo sapiens, UniProt P49683, W127A); test: IP accumulation assay, W^2.71A receptor mutant
T6 sequence (P49683 1-370 W127A): T1 sequence (P49683 1-370) with W127A
In short: as §1

F^2.73A PrRP receptor = target: T7, F^2.73A PrRP receptor (Homo sapiens, UniProt P49683, F129A); test: IP accumulation assay, F^2.73A receptor mutant
T7 sequence (P49683 1-370 F129A): T1 sequence (P49683 1-370) with F129A

- EC50 (wt hPrRP receptor): 2.2 ± 0.3 nM
- EC50 (Y^2.64A PrRP receptor): 50 ± 7.5 nM
- EC50 (F^2.66A PrRP receptor): 6.2 ± 3.3 nM
- EC50 (E^2.67A PrRP receptor): 7.2 ± 3.4 nM
- EC50 (R^2.69A PrRP receptor): 4.2 ± 2.5 nM
- EC50 (W^2.71A PrRP receptor): 593 ± 78 nM
- EC50 (F^2.73A PrRP receptor): 4.4 ± 2 nM
SMILES: CC[C@H](C)[C@H](NC(=O)CNC(=O)[C@H](CCCNC(=N)N)NC(=O)[C@H](CO)NC(=O)[C@H](C)NC(=O)[C@H](Cc1ccc(O)cc1)NC(=O)[C@H](Cc1c[nH]c2ccccc12)NC(=O)[C@H](C)NC(=O)[C@@H]1CCCN1C(=O)[C@H](CC(N)=O)NC(=O)[C@@H](NC(=O)[C@H](CC(=O)O)NC(=O)[C@@H]1CCCN1C(=O)[C@@H](N)[C@@H](C)O)[C@@H](C)CC)C(=O)N[C@@H](CCCNC(=N)N)C(=O)N1CCC[C@H]1C(=O)N[C@H](C(=O)NCC(=O)N[C@@H](CCCNC(=N)N)C(=O)N[C@@H](Cc1ccccc1)C(N)=O)C(C)C [PrRP20] (H-TPDINPAWYASRGIRPVGRF-NH2)
